Activity calls are given as the source filed them. The calls are words filed in the database; no cut-off is given here.
Tests used:
[1] = Displacement of [3H]muscimol from GABAA receptor in rat synaptic membrane after 60 mins by scintillation counting analysis; format: cell membranes
Summary of the method: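 Membranes from cortex and central hemispheres of male SPRD rat brains, washed repeatedly in 50 mM Tris-HCl pH 7.4. 70–80 μg protein per well incubated with [3H]muscimol. Separated by GF/C filtration with ice-cold buffer washes; bound radioactivity counted by scintillation. Nonspecific binding defined with 1.0 mM GABA.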

[2] = biological target: T1, GABA-A receptor; alpha-1/beta-2/gamma-2 (Homo sapiens, UniProt P14867+P18507+P47870); experiment: Agonist activity at human GABAA alpha1beta2gamma2S receptor expressed in TSA201 cells after 1 min by FLIPR assay; format: cell-based
T1 sequence (P14867 whole entry): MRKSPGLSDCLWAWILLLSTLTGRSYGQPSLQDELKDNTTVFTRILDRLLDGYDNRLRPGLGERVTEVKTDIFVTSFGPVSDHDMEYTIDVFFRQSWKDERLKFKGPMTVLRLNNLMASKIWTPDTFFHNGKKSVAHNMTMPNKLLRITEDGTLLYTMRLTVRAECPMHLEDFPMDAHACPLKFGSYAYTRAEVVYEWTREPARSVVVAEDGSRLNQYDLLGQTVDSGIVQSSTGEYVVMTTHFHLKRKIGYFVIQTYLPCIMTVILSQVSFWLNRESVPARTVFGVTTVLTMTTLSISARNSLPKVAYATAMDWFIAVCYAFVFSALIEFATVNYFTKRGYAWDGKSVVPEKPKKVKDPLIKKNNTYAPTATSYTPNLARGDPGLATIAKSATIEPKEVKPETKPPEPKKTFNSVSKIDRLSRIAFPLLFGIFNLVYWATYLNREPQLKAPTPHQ
T1 sequence (P47870 whole entry): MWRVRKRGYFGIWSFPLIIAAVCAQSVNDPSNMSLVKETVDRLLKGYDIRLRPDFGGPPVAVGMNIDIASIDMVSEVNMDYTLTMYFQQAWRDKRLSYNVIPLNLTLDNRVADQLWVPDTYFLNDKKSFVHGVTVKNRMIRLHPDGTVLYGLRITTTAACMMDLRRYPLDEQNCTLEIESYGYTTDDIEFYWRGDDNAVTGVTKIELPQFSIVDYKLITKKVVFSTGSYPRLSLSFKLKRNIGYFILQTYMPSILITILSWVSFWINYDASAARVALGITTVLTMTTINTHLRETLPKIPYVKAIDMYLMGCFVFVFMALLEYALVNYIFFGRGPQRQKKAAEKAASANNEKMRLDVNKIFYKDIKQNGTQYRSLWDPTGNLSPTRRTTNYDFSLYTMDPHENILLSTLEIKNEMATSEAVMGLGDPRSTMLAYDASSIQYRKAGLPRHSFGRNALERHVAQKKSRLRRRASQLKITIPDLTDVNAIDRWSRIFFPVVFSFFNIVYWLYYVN
T1 sequence (P18507 whole entry): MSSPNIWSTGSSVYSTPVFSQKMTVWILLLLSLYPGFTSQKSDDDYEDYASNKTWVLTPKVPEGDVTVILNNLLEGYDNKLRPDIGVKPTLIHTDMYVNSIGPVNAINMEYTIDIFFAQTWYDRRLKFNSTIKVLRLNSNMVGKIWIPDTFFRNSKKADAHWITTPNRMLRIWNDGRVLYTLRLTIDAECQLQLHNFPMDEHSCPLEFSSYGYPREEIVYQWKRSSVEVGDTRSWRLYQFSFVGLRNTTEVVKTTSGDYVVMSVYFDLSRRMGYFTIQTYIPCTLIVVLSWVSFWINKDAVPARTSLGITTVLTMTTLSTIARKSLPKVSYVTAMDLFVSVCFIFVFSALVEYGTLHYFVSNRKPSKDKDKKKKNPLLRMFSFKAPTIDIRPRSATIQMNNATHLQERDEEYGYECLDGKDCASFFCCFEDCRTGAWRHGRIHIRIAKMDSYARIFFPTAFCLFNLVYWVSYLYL
Summary of the method: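 tsA201 cells transfected with 1 μg α (1, 2, 3 or 5), 1 μg β2 and 3 μg γ2S cDNA (Polyfect). Cells replated onto poly-D-lysine plates and assayed 16–24 h later. Loaded with FMP blue dye in Krebs buffer pH 7.4 for 30 min at 37 °C.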

[3] = biological target: T2, Gamma-aminobutyric acid receptor subunit rho-1 (Homo sapiens, UniProt P24046); experiment: Agonist activity at human GABAA rho1 receptor expressed in TSA201 cells after 1 min by FLIPR assay; format: cell-based
Summary of the method: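 tsA201 cells transfected with 5 μg human ρ1 cDNA, then plated on poly-D-lysine plates for 16–24 h. Loaded with FLIPR membrane potential blue dye in Krebs buffer (pH 7.4), 30 min at 37 °C. Emission at 560 nm (excitation 530 nm) recorded before and up to 1 min after agonist addition. Curves fitted from ΔFU; duplicate, at least three times.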

[4] = biological target: T1, GABA-A receptor; alpha-1/beta-2/gamma-2; experiment: Agonist activity at human GABAA alpha1beta2gamma2S receptor expressed in HEK293 cells by patch clamp electrophysiology assay; format: cell-based
[5] = biological target: T3, GABA-A receptor; alpha-1/beta-2/gamma-2 (Homo sapiens) (UniProt P14867+P47870+P18507); experiment: Agonist activity at human GABAA alpha1beta2gamma2S receptor expressed in HEK293 cells by patch clamp electrophysiology assay relative to GABA; format: cell-based
[6] = biological target: T2, Gamma-aminobutyric acid receptor subunit rho-1; experiment: Agonist activity at human GABAA rho1 receptor expressed in HEK293 cells at up to 300 uM by patch clamp electrophysiology assay; format: cell-based
[7] = biological target: T3, GABA-A receptor; alpha-1/beta-2/gamma-2 (Homo sapiens); experiment: Agonist activity at human GABAA alpha1beta2gamma2S receptor expressed in TSA201 cells at 300 to 500 uM after 1 min by FLIPR assay; format: cell-based
[8] = biological target: T2, Gamma-aminobutyric acid receptor subunit rho-1; experiment: Agonist activity at human GABAA rho1 receptor expressed in TSA201 cells at 300 to 500 uM after 1 min by FLIPR assay; format: cell-based

T2 sequence (P24046 whole entry): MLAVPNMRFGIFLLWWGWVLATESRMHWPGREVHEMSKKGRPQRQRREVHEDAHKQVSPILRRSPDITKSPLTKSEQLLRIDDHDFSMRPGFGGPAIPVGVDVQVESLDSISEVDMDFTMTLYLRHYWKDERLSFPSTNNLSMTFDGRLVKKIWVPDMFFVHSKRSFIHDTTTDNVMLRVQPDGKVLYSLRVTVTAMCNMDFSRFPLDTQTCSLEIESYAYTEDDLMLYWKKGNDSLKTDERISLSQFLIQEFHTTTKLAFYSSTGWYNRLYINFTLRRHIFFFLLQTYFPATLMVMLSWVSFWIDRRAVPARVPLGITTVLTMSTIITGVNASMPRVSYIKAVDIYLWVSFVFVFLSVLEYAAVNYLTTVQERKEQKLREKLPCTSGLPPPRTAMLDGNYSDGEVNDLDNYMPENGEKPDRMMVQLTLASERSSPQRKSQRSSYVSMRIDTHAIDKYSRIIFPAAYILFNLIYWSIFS

| Ki [1] [µM] | EC50 [4] [µM] | Rmax [5] [%] | Activity [6] | Structure (SMILES) | EC50 [2] [µM] | EC50 [3] [µM] | pKi [1] | Activity [7] | Activity [8] |
| --- | --- | --- | --- | --- | --- | --- | --- | --- | --- |
| > 100 |  |  |  | NCc1cn(O)nc1N |  |  |  |  |  |
| 68 |  |  |  | Cc1nn(O)cc1CN |  |  | 4.16 |  |  |
| 0.63 | > 30 | > 72 | inactive | NCc1cnn(O)c1Cl | 29 | > 500 | 6.2 |  |  |
| > 100 |  |  |  | On1cc2c(n1)CCNC2 |  |  |  |  |  |
| > 100 |  |  |  | Cc1nn(O)c(C)c1CN |  |  |  |  |  |
| 2.8 | > 100 | > 23 | inactive | NCc1cnn(O)c1Br |  |  | 5.56 |  |  |

| Structure (SMILES) | Ki [1] [µM] | EC50 [4] [µM] | Rmax [5] [%] | Activity [6] | EC50 [2] [µM] | EC50 [3] [µM] | pKi [1] | Activity [7] | Activity [8] |
| --- | --- | --- | --- | --- | --- | --- | --- | --- | --- |
| NCc1cn(O)nc1-c1ccccc1 | > 100 |  |  |  | > 500 | > 500 |  |  |  |
| NCc1cn(O)nc1-c1cccc(-c2ccccc2)c1 | 17 |  |  |  | > 500 | > 500 | 4.81 | inactive | inactive |
| NCc1cn(O)nc1-c1ccc(-c2ccccc2)cc1 | 13 |  |  |  | > 300 | > 500 | 4.89 | inactive | inactive |
| NCc1cn(O)nc1I | 32 |  |  |  | > 500 | > 500 | 4.5 |  |  |
